High-throughput results deposited in PubChem by several laboratories.
Hits are enriched below; roughly 1.2% of the tested compounds scored in any of these assays.
S1P3 antag: S1P3 (human) receptor antagonism | Q99500 | CHO S1P3 NFAT-BLA reporter, FRET fluorescence, antagonist mode | inhibition, % at 4.98 µM | hit rate 0.27% among 170,000 | AID 485;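 active = inhibition above the plate cutoff, the mean inhibition of test wells on that plate plus 3 SD, cut at about 28% in these data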;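 note: cells challenged with S1P at its EC80 of 0.8 µM; blue over green emission ratio from cleaved BLA substrate after 4 h stimulation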
thrombin 1536: blocks human thrombin protease activity; P00734; alpha-thrombin, Boc-VPR-AMC fluorogenic substrate cleavage; inhibition, % at 5 µM; hit rate 0.26% among 220,000;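 active = inhibition at or above 40%; inactive = inhibition below 40%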
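Material: human alpha-thrombin protein. Incubation: reaction at ambient temperature. Technique: fluorescence of released AMC, ex 355 nm, em 460 nm. Control set: no-compound enzyme wells and no-enzyme blanks. Also added: Boc-VPR-AMC substrate, 15 µM final. Buffer or medium: pH 7.5 Tris (50 mM) with NaCl 150 mM, Tween 20 0.05%.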
FXIa inh 1536: inhibitors of human coagulation factor XIa; purified FXIa, Boc-Glu-Ala-Arg-AMC fluorogenic substrate; inhibition, % at 5 µM; hit rate 0.14% among 220,000; AID 798;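 active = inhibition of at least 40%; inactive = inhibition below 40%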;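 note: fluorescence of freed AMC excited at 355 nm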
Target sequence (P03951 19-387 limits assumed): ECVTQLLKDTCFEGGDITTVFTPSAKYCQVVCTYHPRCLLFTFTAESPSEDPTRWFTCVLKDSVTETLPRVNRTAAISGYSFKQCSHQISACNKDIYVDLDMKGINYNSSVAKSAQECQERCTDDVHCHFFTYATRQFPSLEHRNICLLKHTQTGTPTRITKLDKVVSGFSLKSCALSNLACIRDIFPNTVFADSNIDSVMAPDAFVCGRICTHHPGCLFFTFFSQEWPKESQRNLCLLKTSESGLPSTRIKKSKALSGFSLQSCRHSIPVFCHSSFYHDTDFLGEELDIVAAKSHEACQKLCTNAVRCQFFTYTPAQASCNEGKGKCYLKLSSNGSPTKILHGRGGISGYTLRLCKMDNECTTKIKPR
Target sequence (P03951 388-625 limits assumed): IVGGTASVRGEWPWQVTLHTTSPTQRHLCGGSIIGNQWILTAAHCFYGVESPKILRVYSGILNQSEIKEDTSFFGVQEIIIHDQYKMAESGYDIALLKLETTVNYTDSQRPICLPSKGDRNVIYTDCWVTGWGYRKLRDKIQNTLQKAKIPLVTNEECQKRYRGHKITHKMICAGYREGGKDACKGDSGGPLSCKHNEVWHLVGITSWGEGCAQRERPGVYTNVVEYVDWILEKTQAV
DTT redox prof: compounds producing H2O2 with reducing agent – biochemical, NIH compound library profiling, artefact control for MLSCN library redox annotation, primary screen. activation, % at 10 µM. DTT-dependent redox cycling H2O2, phenol red/HRP absorbance; 100% = 100 µM peroxide control, 0% = buffer. hit rate 0.03% among 200,000;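 active = activation of at least 50% relative to the plate's high and low controls in the primary single-dose screen; inactive = activation below 50%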;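 note: compound incubated with DTT at 0.8 mM final as the reducing agent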
FXIIa inh 1536: blocks human coagulation factor XIIa protease activity; P00748; inhibition, % at 5 µM; hit rate 0.3% among 220,000; purified FXIIa, Boc-QGR-AMC fluorogenic substrate, 2 h; in the data active = inhibition above about 40%
KLK5 inh: inhibitors of human kallikrein 5; Q9Y337; recombinant hK5, fluorogenic AMC substrate cleavage; inhibition, % at 5 µM; hit rate 0.59% among 210,000; AID 873;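 active = inhibition of 40% or more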
A number is an active result.

CCN(CC)C(=O)c1sc(NC(=O)Cc2ccccc2)c(C#N)c1C was read as thrombin 1536 inactive, FXIa inh 1536 inactive, DTT redox prof inactive, FXIIa inh 1536 inactive and KLK5 inh 40.8.
For COc1ccc(/C=N/NC(=O)CN2CCN(Cc3ccccc3)CC2)cc1Br the results were S1P3 antag inactive, thrombin 1536 inactive, FXIa inh 1536 inactive, FXIIa inh 1536 inactive and KLK5 inh inactive.
`COc1ccc(OC)c(C2C(C(C)=O)=C(O)C(=O)N2CCC(=O)O)c1` (stereo not drawn) gave S1P3 antag 104, thrombin 1536 inactive, FXIa inh 1536 inactive, DTT redox prof inactive, FXIIa inh 1536 inactive and KLK5 inh inactive.
CCCc1cc2c(cc1NS(=O)(=O)c1ccc(CCNC(C)=O)cc1)OCO2 was read as S1P3 antag inactive, thrombin 1536 inactive, FXIa inh 1536 inactive, DTT redox prof inactive, FXIIa inh 1536 inactive and KLK5 inh inactive.
`N#Cc1ccc(C23CC4(C2)[C@H](CN(CC2CCCCC2)[C@@H]4c2ccccc2)C3c2ccc(Cl)nc2)cc1` (stereo partly drawn) gave thrombin 1536 inactive, FXIa inh 1536 inactive, FXIIa inh 1536 inactive and KLK5 inh inactive.
For COCC(=O)n1nc(NCc2ccc(OC)cc2)nc1NCc1ccc(OC)cc1 the results were S1P3 antag inactive, thrombin 1536 inactive, FXIa inh 1536 inactive, DTT redox prof inactive, FXIIa inh 1536 inactive and KLK5 inh inactive.
O=C(NC1CCCCC1)C(c1ccc2ncccc2c1)N(Cc1ccccc1)C(=O)c1ccc2c(c1)OCCO2 (stereo not drawn) was read as thrombin 1536 inactive, FXIa inh 1536 inactive, DTT redox prof inactive, FXIIa inh 1536 inactive and KLK5 inh inactive.
`CC(CN1C(C)CCCC1C)OC(=O)c1ccc(Cl)cc1Cl` (stereo not drawn) gave S1P3 antag inactive, thrombin 1536 inactive, FXIa inh 1536 inactive, DTT redox prof inactive, FXIIa inh 1536 44.8 and KLK5 inh inactive.
`CC(OC(=O)CC1CC2CCC1C2)C(=O)Nc1ccc(N2CCOCC2)cc1` (stereo not drawn) gave S1P3 antag inactive, thrombin 1536 inactive, FXIa inh 1536 inactive, DTT redox prof inactive, FXIIa inh 1536 inactive and KLK5 inh inactive.
Screening CCOc1ccc(C(=O)NCC(=O)OC(C)C(=O)NCc2ccco2)cc1OCC (stereo not drawn) returned S1P3 antag inactive, thrombin 1536 64, FXIa inh 1536 inactive, DTT redox prof inactive, FXIIa inh 1536 inactive and KLK5 inh 55.
`COc1cccc(Cn2c(NCc3ccco3)nc3c2c(=O)n(C)c(=O)n3C)c1` gave thrombin 1536 inactive, FXIa inh 1536 inactive, DTT redox prof inactive, FXIIa inh 1536 44 and KLK5 inh inactive.
`Cc1ccccc1CN1CCc2c(OCC(=O)N3CCCc4ccccc43)cccc2C1=O` gave S1P3 antag inactive, thrombin 1536 inactive, FXIa inh 1536 inactive, DTT redox prof inactive, FXIIa inh 1536 inactive and KLK5 inh 53.
`CCn1ncc(Br)c1C(=O)Nc1cc([N+](=O)[O-])ccc1C` gave S1P3 antag inactive, thrombin 1536 54.3, FXIa inh 1536 inactive, DTT redox prof inactive, FXIIa inh 1536 inactive and KLK5 inh inactive.
Screening CC(=O)N/C(=C\c1ccccc1)C(=O)OCC(=O)N(C)C1CCCCC1 returned S1P3 antag inactive, thrombin 1536 inactive, FXIa inh 1536 inactive, DTT redox prof inactive, FXIIa inh 1536 inactive and KLK5 inh 44.
For Cc1ccc(/C=N/NC(=O)c2ccoc2C)s1 the results were S1P3 antag inactive, thrombin 1536 inactive, FXIa inh 1536 inactive, DTT redox prof inactive, FXIIa inh 1536 inactive and KLK5 inh inactive.
For O=C(Nc1ccc(Cc2ccncc2)cc1)c1ccco1 the results were S1P3 antag inactive, thrombin 1536 40.0, FXIa inh 1536 inactive, DTT redox prof inactive, FXIIa inh 1536 inactive and KLK5 inh 69.9.
For O=C(NCc1ccco1)c1cccc(NC(=O)c2ccccc2)c1 the results were S1P3 antag inactive, thrombin 1536 inactive, FXIa inh 1536 inactive, DTT redox prof inactive, FXIIa inh 1536 inactive and KLK5 inh inactive.
For COc1cc(NC(=O)CN2CCN(S(=O)(=O)c3ccc(C(C)C)cc3)CC2)cc(OC)c1 the results were S1P3 antag inactive, thrombin 1536 inactive, FXIa inh 1536 inactive, DTT redox prof inactive, FXIIa inh 1536 inactive and KLK5 inh 40.
For CSCCC(NS(=O)(=O)c1ccc(Br)cc1)C(=O)OCC(=O)NC1CC1 (stereo not drawn) the results were S1P3 antag inactive, thrombin 1536 inactive, FXIa inh 1536 inactive, DTT redox prof inactive, FXIIa inh 1536 inactive and KLK5 inh inactive.
For O=S(=O)(c1cccc(F)c1)N1CCCN(c2ccc(C(F)(F)F)cn2)CC1 the results were S1P3 antag inactive, thrombin 1536 inactive, FXIa inh 1536 inactive, FXIIa inh 1536 inactive and KLK5 inh inactive.
Screening O=C(CC(Nc1ccc(F)cc1)C(=O)OCC(=O)c1cccs1)c1ccccc1 (stereo not drawn) returned S1P3 antag inactive, thrombin 1536 50, FXIa inh 1536 inactive, DTT redox prof inactive, FXIIa inh 1536 inactive and KLK5 inh inactive.
Screening COc1cccc(-c2nnc(SCC(=O)Nc3ccc4c(c3)OCCO4)n2Cc2ccco2)c1 returned S1P3 antag inactive, thrombin 1536 42.5, FXIa inh 1536 inactive, DTT redox prof inactive, FXIIa inh 1536 inactive and KLK5 inh 46.9.
For O=C(NCCCN1CCOCC1)C(=O)N/N=C/c1ccccc1O the results were S1P3 antag inactive, thrombin 1536 inactive, FXIa inh 1536 inactive, FXIIa inh 1536 inactive and KLK5 inh inactive.
Screening Cc1nn(C)c(C)c1CNC(=O)Nc1cccc(Cl)c1 returned S1P3 antag inactive, thrombin 1536 inactive, FXIa inh 1536 inactive, DTT redox prof inactive, FXIIa inh 1536 inactive and KLK5 inh inactive.
`CC(C)c1ccc(-c2c(C#N)c(N)nc(SCC(=O)N3CCCCC3)c2C#N)cc1` gave thrombin 1536 inactive, FXIa inh 1536 inactive, DTT redox prof inactive, FXIIa inh 1536 inactive and KLK5 inh inactive.
For Cc1nc(SCc2ccccc2)c2ccsc2n1 the results were S1P3 antag inactive, thrombin 1536 inactive, FXIa inh 1536 inactive, DTT redox prof inactive, FXIIa inh 1536 57 and KLK5 inh 56.
c1csc(-c2nc3ccccc3[nH]2)c1 was read as S1P3 antag inactive, thrombin 1536 inactive, FXIa inh 1536 inactive, DTT redox prof inactive, FXIIa inh 1536 43 and KLK5 inh inactive.
For COc1cc(OC)cc(C(=O)N[C@H](C(=O)Nc2nc3ccc(S(C)(=O)=O)cc3s2)C(C)C)c1 the results were S1P3 antag inactive, thrombin 1536 inactive, FXIa inh 1536 inactive, DTT redox prof inactive, FXIIa inh 1536 inactive and KLK5 inh inactive.
Screening Cc1ccccc1Cn1cc(NC(=O)c2cc(C3CC3)on2)cn1 returned S1P3 antag inactive, thrombin 1536 inactive, FXIa inh 1536 inactive, FXIIa inh 1536 inactive and KLK5 inh inactive.
For Cn1c(N)c(S(=O)(=O)N2CCN(c3ccccc3)CC2)c(=O)n(C)c1=O the results were S1P3 antag inactive, thrombin 1536 inactive, FXIa inh 1536 inactive, DTT redox prof inactive, FXIIa inh 1536 inactive and KLK5 inh inactive.
Screening O=C(NCc1ccc2c(c1)OCO2)c1nnc(Cc2ccc(F)cc2)o1 returned S1P3 antag 106, thrombin 1536 inactive, FXIa inh 1536 inactive, DTT redox prof inactive, FXIIa inh 1536 inactive and KLK5 inh inactive.
